{"source": "ChEMBL document CHEMBL1134324", "about": "“Chemosensitization of a multidrug-resistant Leishmania tropica line by new sesquiterpenes from Maytenus magellanica and Maytenus chubutensis” (J Med Chem, 2001)", "format_in_all_cases": "functional", "key": {"[1]": {"test_system": "Leishmania tropica", "assay": "Growth inhibition of wild type L. Tropica parasite at 30 uM concentration", "method_in_brief": "(§1)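 Intrinsic toxicity assay on wild-type LRC clone promastigotes, log phase, 3 × 10⁵ cells per well, exposed to sesquiterpene without DNM (DMSO stock diluted in medium; final DMSO ≤0.3%). Incubated 72 h at 28 °C in RPMI 1640-modified medium with 20% FBS. Viability read by MTT (4 h, SDS solubilization, 540 nm). Survival is absorbance ratio to untreated control, expressed as %GI.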"}, "[2]": {"test_system": "Leishmania tropica", "assay": "Growth inhibition of MDR (DNM-R150) L. Tropica line at 15 uM concentration", "method_in_brief": "(§2)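 Daunomycin-resistant (DNM-R150) promastigotes, log phase, 3 × 10⁵ cells per well, co-exposed to 150 μM DNM plus sesquiterpene (DMSO stock diluted in medium; final DMSO ≤0.3%). Incubated 72 h at 28 °C in RPMI 1640-modified medium with 20% heat-inactivated FBS. MTT added for 4 h, formazan dissolved in 20% SDS, A540 read. %GI calculated relative to control cells given the same DNM without modulator.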"}, "[3]": {"test_system": "Leishmania tropica", "assay": "Growth inhibition of wild type L. Tropica parasite at 7.5 uM concentration", "method_in_brief": "as §1"}, "[4]": {"test_system": "Leishmania tropica", "assay": "Growth inhibition of MDR (DNM-R150) L. Tropica line at 30 uM concentration", "method_in_brief": "as §2"}, "[5]": {"test_system": "Leishmania tropica", "assay": "Growth inhibition of MDR (DNM-R150) L. Tropica line at 7.5 uM concentration", "method_in_brief": "as §2"}, "[6]": {"test_system": "Leishmania tropica", "assay": "Growth inhibition of wild type L. Tropica parasite at 15 uM concentration", "method_in_brief": "as §1"}}, "data": [{"smiles": "CC(=O)OC[C@]12[C@@H](OC(=O)c3ccccc3)CC3[C@@H](OC(=O)c4ccccc4)C1(OC3(C)C)[C@@](C)(O)C[C@@H](OC(=O)c1cccnc1)[C@@H]2OC(C)=O", "note": "(some centres undefined)", "values": [{"measurement": "inhibition", "setting": "[1]", "value": 45, "unit": "%"}, {"measurement": "inhibition", "setting": "[2]", "value": 91.3, "unit": "%"}, {"measurement": "inhibition", "setting": "[3]", "value": 8.2, "unit": "%"}, {"measurement": "inhibition", "setting": "[4]", "value": 94.8, "unit": "%"}, {"measurement": "inhibition", "setting": "[5]", "value": 80.7, "unit": "%"}, {"measurement": "inhibition", "setting": "[6]", "value": 25.8, "unit": "%"}]}, {"smiles": "CC(=O)O[C@@H]1[C@H](OC(=O)c2cccnc2)[C@@]2(C)[C@@H](OC(=O)c3ccccc3)[C@@H](OC(C)=O)C3CC2(OC3(C)C)[C@@](C)(O)[C@H]1OC(=O)c1ccccc1", "note": "(some centres undefined)", "values": [{"measurement": "inhibition", "setting": "[1]", "value": 19.7, "unit": "%"}, {"measurement": "inhibition", "setting": "[2]", "value": 44, "unit": "%"}, {"measurement": "inhibition", "setting": "[3]", "value": 0, "unit": "%"}, {"measurement": "inhibition", "setting": "[4]", "value": 69.7, "unit": "%"}, {"measurement": "inhibition", "setting": "[5]", "value": 21.4, "unit": "%"}, {"measurement": "inhibition", "setting": "[6]", "value": 12.9, "unit": "%"}]}, {"smiles": "CC(=O)O[C@@H]1[C@H](OC(=O)c2ccccc2)[C@@]2(C)[C@@H](OC(=O)c3ccccc3)[C@@H](OC(C)=O)C3CC2(OC3(C)C)[C@@](C)(O)[C@H]1OC(C)=O", "note": "(some centres undefined)", "values": [{"measurement": "inhibition", "setting": "[1]", "value": 23, "unit": "%"}, {"measurement": "inhibition", "setting": "[2]", "value": 65, "unit": "%"}, {"measurement": "inhibition", "setting": "[3]", "value": 1.7, "unit": "%"}, {"measurement": "inhibition", "setting": "[4]", "value": 90, "unit": "%"}, {"measurement": "inhibition", "setting": "[5]", "value": 39, "unit": "%"}, {"measurement": "inhibition", "setting": "[6]", "value": 14.4, "unit": "%"}]}, {"smiles": "CC(=O)OC[C@]12[C@@H](OC(=O)c3ccccc3)CC3[C@@H](OC(=O)c4ccccc4)C1(OC3(C)C)[C@H](C)C[C@@H](OC(=O)c1cccnc1)[C@@H]2OC(C)=O", "note": "(some centres undefined)", "values": [{"measurement": "inhibition", "setting": "[1]", "value": 35, "unit": "%"}, {"measurement": "inhibition", "setting": "[2]", "value": 87.9, "unit": "%"}, {"measurement": "inhibition", "setting": "[3]", "value": 11.5, "unit": "%"}, {"measurement": "inhibition", "setting": "[4]", "value": 93.7, "unit": "%"}, {"measurement": "inhibition", "setting": "[5]", "value": 83.7, "unit": "%"}, {"measurement": "inhibition", "setting": "[6]", "value": 27.5, "unit": "%"}]}, {"smiles": "CC(=O)O[C@@H]1[C@H](OC(=O)c2cccnc2)[C@@]2(C)[C@@H](OC(=O)c3ccccc3)[C@@H](OC(=O)c3ccccc3)C3CC2(OC3(C)C)[C@@](C)(O)[C@H]1OC(C)=O", "note": "(some centres undefined)", "values": [{"measurement": "inhibition", "setting": "[1]", "value": 11, "unit": "%"}, {"measurement": "inhibition", "setting": "[2]", "value": 54, "unit": "%"}, {"measurement": "inhibition", "setting": "[3]", "value": 0.5, "unit": "%"}, {"measurement": "inhibition", "setting": "[4]", "value": 89, "unit": "%"}, {"measurement": "inhibition", "setting": "[5]", "value": 23.9, "unit": "%"}, {"measurement": "inhibition", "setting": "[6]", "value": 6, "unit": "%"}]}, {"smiles": "CC(=O)O[C@@H]1[C@H](OC(=O)/C=C/c2ccccc2)[C@@]2(C)[C@@H](OC(=O)c3ccccc3)CC3CC2(OC3(C)C)[C@@](C)(O)[C@H]1OC(=O)c1cccnc1", "note": "(some centres undefined)", "values": [{"measurement": "inhibition", "setting": "[1]", "value": 7.5, "unit": "%"}, {"measurement": "inhibition", "setting": "[2]", "value": 90.3, "unit": "%"}, {"measurement": "inhibition", "setting": "[3]", "value": 2.5, "unit": "%"}, {"measurement": "inhibition", "setting": "[4]", "value": 94.7, "unit": "%"}, {"measurement": "inhibition", "setting": "[5]", "value": 82, "unit": "%"}, {"measurement": "inhibition", "setting": "[6]", "value": 3.7, "unit": "%"}]}, {"smiles": "CC(=O)O[C@H]1C[C@](C)(O)C23CC(C[C@H](OC(=O)c4ccccc4)[C@]2(C)[C@H]1OC(=O)c1ccccc1)C(C)(C)O3", "note": "(some centres undefined)", "values": [{"measurement": "inhibition", "setting": "[1]", "value": 13.3, "unit": "%"}, {"measurement": "inhibition", "setting": "[2]", "value": 89.7, "unit": "%"}, {"measurement": "inhibition", "setting": "[3]", "value": 5.3, "unit": "%"}, {"measurement": "inhibition", "setting": "[4]", "value": 94, "unit": "%"}, {"measurement": "inhibition", "setting": "[5]", "value": 82, "unit": "%"}, {"measurement": "inhibition", "setting": "[6]", "value": 4.1, "unit": "%"}]}, {"smiles": "CC(=O)O[C@@H]1C2[C@H](OC(C)=O)[C@H](OC(=O)c3ccccc3)[C@]3(C)[C@@H](OC(=O)c4ccccc4)[C@H](OC(=O)c4cccnc4)C[C@@H](C)C13OC2(C)C", "note": "(some centres undefined)", "values": [{"measurement": "inhibition", "setting": "[1]", "value": 13.3, "unit": "%"}, {"measurement": "inhibition", "setting": "[2]", "value": 79.3, "unit": "%"}, {"measurement": "inhibition", "setting": "[3]", "value": 1.7, "unit": "%"}, {"measurement": "inhibition", "setting": "[4]", "value": 94.5, "unit": "%"}, {"measurement": "inhibition", "setting": "[5]", "value": 42.2, "unit": "%"}, {"measurement": "inhibition", "setting": "[6]", "value": 13, "unit": "%"}]}, {"smiles": "CC(=O)O[C@H]1C[C@](C)(O)C23CC(C[C@H](OC(=O)/C=C/c4ccccc4)[C@]2(C)[C@H]1OC(=O)c1ccccc1)C(C)(C)O3", "note": "(some centres undefined)", "values": [{"measurement": "inhibition", "setting": "[1]", "value": 7.5, "unit": "%"}, {"measurement": "inhibition", "setting": "[2]", "value": 92.8, "unit": "%"}, {"measurement": "inhibition", "setting": "[3]", "value": 0, "unit": "%"}, {"measurement": "inhibition", "setting": "[4]", "value": 94.3, "unit": "%"}, {"measurement": "inhibition", "setting": "[5]", "value": 88.2, "unit": "%"}, {"measurement": "inhibition", "setting": "[6]", "value": 7.3, "unit": "%"}]}, {"smiles": "CC(=O)O[C@H]1[C@H](O)[C@@H](C)C23OC(C)(C)C(C[C@H](OC(=O)c4ccccc4)[C@]2(C)[C@H]1OC(=O)c1ccccc1)[C@H]3OC(C)=O", "note": "(some centres undefined)", "values": [{"measurement": "inhibition", "setting": "[1]", "value": 11.7, "unit": "%"}, {"measurement": "inhibition", "setting": "[2]", "value": 54, "unit": "%"}, {"measurement": "inhibition", "setting": "[3]", "value": 0, "unit": "%"}, {"measurement": "inhibition", "setting": "[4]", "value": 77.5, "unit": "%"}, {"measurement": "inhibition", "setting": "[5]", "value": 32, "unit": "%"}, {"measurement": "inhibition", "setting": "[6]", "value": 3.5, "unit": "%"}]}, {"smiles": "CC(=O)O[C@@H]1[C@H](OC(=O)c2ccccc2)[C@@]2(C)[C@@H](OC(=O)c3ccccc3)[C@@H](OC(=O)c3ccccc3)C3CC2(OC3(C)C)[C@@](C)(O)[C@H]1OC(C)=O", "note": "(some centres undefined)", "values": [{"measurement": "inhibition", "setting": "[1]", "value": 20.5, "unit": "%"}, {"measurement": "inhibition", "setting": "[2]", "value": 79, "unit": "%"}, {"measurement": "inhibition", "setting": "[3]", "value": 0.5, "unit": "%"}, {"measurement": "inhibition", "setting": "[4]", "value": 93, "unit": "%"}, {"measurement": "inhibition", "setting": "[5]", "value": 48.7, "unit": "%"}, {"measurement": "inhibition", "setting": "[6]", "value": 15.8, "unit": "%"}]}, {"smiles": "CC(=O)O[C@@H]1[C@H](OC(=O)c2ccccc2)[C@@]2(C)[C@@H](OC(=O)c3ccccc3)CC3[C@@H](OC(C)=O)C2(OC3(C)C)[C@@](C)(O)[C@H]1OC(=O)c1cccnc1", "note": "(some centres undefined)", "values": [{"measurement": "inhibition", "setting": "[1]", "value": 3.7, "unit": "%"}, {"measurement": "inhibition", "setting": "[2]", "value": 30.7, "unit": "%"}, {"measurement": "inhibition", "setting": "[3]", "value": 2.2, "unit": "%"}, {"measurement": "inhibition", "setting": "[4]", "value": 69.5, "unit": "%"}, {"measurement": "inhibition", "setting": "[5]", "value": 10, "unit": "%"}, {"measurement": "inhibition", "setting": "[6]", "value": 0.7, "unit": "%"}]}, {"smiles": "CC(=O)O[C@@H]1[C@H](OC(=O)c2ccccc2)[C@@]2(C)[C@@H](OC(=O)/C=C/c3ccccc3)C[C@H]3[C@@H](OC(C)=O)[C@]2(OC3(C)C)[C@@](C)(O)[C@H]1OC(=O)c1cccnc1", "values": [{"measurement": "inhibition", "setting": "[1]", "value": 1.9, "unit": "%"}, {"measurement": "inhibition", "setting": "[2]", "value": 13.5, "unit": "%"}, {"measurement": "inhibition", "setting": "[3]", "value": 1.5, "unit": "%"}, {"measurement": "inhibition", "setting": "[4]", "value": 45, "unit": "%"}, {"measurement": "inhibition", "setting": "[5]", "value": 7.3, "unit": "%"}, {"measurement": "inhibition", "setting": "[6]", "value": 1.5, "unit": "%"}]}, {"smiles": "CC(=O)O[C@@H]1C2[C@H](OC(C)=O)[C@H](OC(=O)c3ccccc3)[C@]3(C)[C@@H](OC(=O)c4ccccc4)[C@H](OC(=O)c4ccccc4)C[C@](C)(O)C13OC2(C)C", "note": "(some centres undefined)", "values": [{"measurement": "inhibition", "setting": "[1]", "value": 16.2, "unit": "%"}, {"measurement": "inhibition", "setting": "[2]", "value": 82.2, "unit": "%"}, {"measurement": "inhibition", "setting": "[3]", "value": 9.7, "unit": "%"}, {"measurement": "inhibition", "setting": "[4]", "value": 92, "unit": "%"}, {"measurement": "inhibition", "setting": "[5]", "value": 60.3, "unit": "%"}, {"measurement": "inhibition", "setting": "[6]", "value": 19.7, "unit": "%"}]}]}
